Experiment [1] deals with human breast cancer cell line (MCF-7). Description: CCK8 cell proliferation assay, MCF-7. The experiment is classed as cell-based. Particulars: read-out: IC50 (μM) MCF-7; CCK8, 48 h peptide treatment, 0.78–25 μM, OD 450 nm. The method in brief: (§1)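 Cells kept in DMEM with 10% FBS and 1% penicillin-streptomycin at 37 °C, 5% CO2. Seeded at 3 × 10^3 cells/well and grown for 24 h. Treated with or without peptide (0.78, 1.56, 3.125, 6.25, 12.5, 25 μM) for 48 h. Medium then switched to serum-free; CCK-8 added 10 μL/well for 1 h at 37 °C. OD read at 450 nm; IC50 obtained by curve fitting.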
Background: Tetrazolium assays rely on reduction of a dye to a coloured formazan, in cell work by metabolically active cells.

The subject of experiment [2] is human colon cancer cell line (HCT116). The experiment can be described thus: CCK8 cell proliferation assay, HCT116. The experiment is classed as cell-based. As to conditions: read-out: IC50 (μM) HCT116; CCK8, 48 h peptide treatment, 0.78–25 μM, OD 450 nm. The method in brief:
as §1

Another experiment relates to glioma cell line (U87). The experiment can be described thus: CCK8 cell proliferation assay, U87. The experiment is classed as cell-based, human. As to conditions: read-out: IC50 (μM) U87; CCK8, 48 h peptide treatment, 0.78–25 μM, OD 450 nm. The procedure, abridged: as §1
Experiment [3] has as its system MCF-7 cells. The experiment can be described thus: In vitro transwell migration assay. The experiment is classed as cell-based, human. Particulars: MCF-7, transwell 8 μm pore, 48 h, compared with control group, n = 3.
The test system of experiment [4] is MCF-7 cells. The experiment can be described thus: Annexin V-FITC/PI apoptosis assay by flow cytometry. The experiment is classed as cell-based, human. Particulars: MCF-7, 10 μM peptide.
Experiment [5] relates to MCF-7 cells. Description: Calcein-AM/PI cell viability staining. It is filed as cell-based, human. Particulars: MCF-7, 10 μM peptide, 24 hours. The procedure, abridged: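 MCF-7 seeded at 5 × 10^3 cells/well and held at 37 °C for 24 h. Peptide added at a final 10 μM for another 24 h. Cells stained with a PBS working solution of calcein-AM (2 μM) and PI (4.5 μM) at 37 °C for 15 min. Live/dead fluorescence imaged on a high-content screening system.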

*1 amine or outer side, *2 acyl side, *3 side chain or, on linkers, in order; H or OH if unused. Where a SMILES comes first, the peptide text is derived from it. Bridges are numbered along the chain shown (N, C = ends). Biphenyl(4,4'-CH2)2 = c1cc(-c2ccc(C[*:2])cc2)ccc1C[*:1]; mXylylene = c1cc(C[*:1])cc(C[*:2])c1; oXylylene = c1ccc(C[*:2])c(C[*:1])c1; pXylylene = c1cc(C[*:2])ccc1C[*:1]

`CC(C)C[C@H](NC(=O)[C@H](CC(C)C)NC(=O)[C@H](CC(=O)O)NC(=O)[C@H](CCCCN)NC(=O)[C@H](Cc1ccccc1)NC(=O)CN)C(=O)N[C@@H](CCCCN)C(=O)NCC(=O)N[C@@H](C)C(=O)N[C@@H](C)C(=O)N[C@@H](CCCCN)C(=O)N[C@H]1CSCc2cccc(c2)CSC[C@@H](C(=O)N[C@H](C(=O)N[C@@H](CC(C)C)C(=O)N[C@@H](Cc2ccccc2)C(N)=O)C(C)C)NC(=O)[C@H](CCCCN)NC(=O)[C@H](C(C)C)NC(=O)[C@H](CC(C)C)NC1=O` [Peptide A8-3-m] (H-GFKDLLKGAAKCLVKCVLF-NH2; linker 12-16 via mXylylene): the IC50 (usually the concentration needed to halve the response being measured) in experiment [1] worked out at 7.8 µM; in experiment [2] it was 9.21 µM; in the experiment on glioma cell line (U87) it was 8.69 µM.

`CC(C)C[C@H](NC(=O)[C@H](CC(C)C)NC(=O)[C@H](CC(=O)O)NC(=O)[C@H](CCCCN)NC(=O)[C@H](Cc1ccccc1)NC(=O)CN)C(=O)N[C@@H](CCCCN)C(=O)NCC(=O)N[C@@H](C)C(=O)N[C@@H](C)C(=O)N[C@@H](CCCCN)C(=O)N[C@H]1CSCc2ccccc2CSC[C@@H](C(=O)N[C@H](C(=O)N[C@@H](CC(C)C)C(=O)N[C@@H](Cc2ccccc2)C(N)=O)C(C)C)NC(=O)[C@H](CCCCN)NC(=O)[C@H](C(C)C)NC(=O)[C@H](CC(C)C)NC1=O` [Peptide A8-3-o] (H-GFKDLLKGAAKCLVKCVLF-NH2; linker 12-16 via oXylylene): the IC50 in experiment [1] worked out at 6.03 µM; in experiment [2] it was 7.68 µM; with glioma cell line (U87), 9.28 µM.

As for `CC(C)C[C@H](NC(=O)[C@H](CC(C)C)NC(=O)[C@H](CC(=O)O)NC(=O)[C@H](CCCCN)NC(=O)[C@H](Cc1ccccc1)NC(=O)CN)C(=O)N[C@@H](CCCCN)C(=O)NCC(=O)N[C@@H](C)C(=O)N[C@@H](C)C(=O)N[C@@H](CCCCN)C(=O)N[C@H]1CSCc2ccc(cc2)CSC[C@@H](C(=O)N[C@H](C(=O)N[C@@H](CC(C)C)C(=O)N[C@@H](Cc2ccccc2)C(N)=O)C(C)C)NC(=O)[C@H](CCCCN)NC(=O)[C@H](C(C)C)NC(=O)[C@H](CC(C)C)NC1=O` [Peptide A8-3-p] (H-GFKDLLKGAAKCLVKCVLF-NH2; linker 12-16 via pXylylene), the figures for the IC50 (in experiment [1]; in experiment [2]; in the experiment with glioma cell line (U87)) were 11.7 µM, 11.2 µM and 14.4 µM, respectively.

For the molecule `CC(C)C[C@@H]1NC(=O)[C@H](C)NC(=O)[C@H](CCCCN)NC(=O)[C@H](C)NC(=O)[C@@H](NC(=O)CNC(=O)[C@H](CCCCN)NC(=O)[C@H](CC(C)C)NC(=O)[C@H](CC(C)C)NC(=O)[C@H](CC(=O)O)NC(=O)[C@H](CCCCN)NC(=O)[C@H](Cc2ccccc2)NC(=O)CN)CSCc2ccc(cc2)-c2ccc(cc2)CSC[C@@H](C(=O)N[C@H](C(=O)N[C@@H](CC(C)C)C(=O)N[C@@H](Cc2ccccc2)C(N)=O)C(C)C)NC(=O)[C@H](CCCCN)NC(=O)[C@H](C(C)C)NC1=O` [Peptide A8-4-Dp] (H-GFKDLLKGCAKALVKCVLF-NH2; linker 9-16 via Biphenyl(4,4'-CH2)2), the IC50 in experiment [1] was 2.99 µM; in experiment [2] it was 3.03 µM; in the experiment with glioma cell line (U87), 3.63 µM. Besides, the “Migration through the polycarbonate membrane” value in the experiment on MCF-7 cells [3] is given as “rarely migrated”. For the same molecule, the “Number of apoptotic cells versus Ascaphin-8 and normal medium” value with MCF-7 cells [4] is listed as “significantly higher”. The “Calcein-AM/PI fluorescence of cells” value with MCF-7 cells [5] is “a large amount of red fluorescence”.

The record behind these values is article PMC10318414 (RSC Advances, 2023).
